Measurements from ChEMBL document CHEMBL4033788, “Novel Ligustrazine-Based Analogs of Piperlongumine Potently Suppress Proliferation and Metastasis of Colorectal Cancer Cells in Vitro and in Vivo” (J Med Chem, 2018).
Converted amounts (≈) assume the structure as drawn. The source made the active and inactive calls. No cut-off for these calls is given here.

Key:
[1] = Half life in Sprague-Dawley rat at 20 mg/kg, iv after 4 hrs by LC-MS/MS analysis; format: ADME, organism-based; details: in vivo
[2] = tested on: HCT-116; experiment: Antimigratory activity in human HCT116 cells assessed as inhibition of TGF-beta1-induced cell migration at 50 nM after 48 hrs by trans-well assay; format: functional, cell-based
How it was run: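 HCT-116 cells (1 × 10^5/well) placed in upper chambers of 8 μm pore transwells. Lower chambers held, in triplicate, medium alone or TGF-β1 (10 ng/mL) with or without test agents (2, 10, 50 nM) for 48 h. Non-migrated cells removed, migrated cells stained with crystal violet, 10 fields per well counted blinded. Three independent experiments.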

[3] = tested on: HCT-8; experiment: Antiproliferative activity against human HCT8 cells after 72 hrs by MTT assay; format: functional, cell-based; details: HCT-8, 72 h
How it was run: (§1)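 Cells grown in RPMI 1640 with 10% FBS in 96-well plates overnight, then exposed to test agents in triplicate for 72 h. MTT (5 mg/mL stock) added for the last 4 h, formazan dissolved in DMSO, absorbance read at 570 nm. Inhibition = (1 − OD treated/OD control) × 100%.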

[4] = tested on: Mus musculus; experiment: Toxicity in BALB/c nude mouse xenografted with human HCT116 cells assessed as loss of body weight at 4 mg/kg, ip administered thrice a week for 6 consecutive weeks; format: organism-based; details: in vivo
How it was run: (§2)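 Lung metastasis model: HCT-116 cells in serum-free medium injected into tail vein of BALB/c nude mice, then randomized and given vehicle or compound ip (1, 2 or 4 mg/kg) three times a week. Body weight recorded weekly, survival monitored (n = 6); mice sacrificed after 40 days and lungs examined by H&E histology.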

[5] = tested on: K562; experiment: Antiproliferative activity against human K562 cells after 72 hrs by MTT assay; format: functional, cell-based; details: K562, 72 h; how it was run: as §1
[6] = tested on: HCT-116; experiment: Antitumor activity against human HCT116 cells xenografted in BALB/c nude mouse assessed as tumor growth inhibition at 5 mg/kg, ip administered daily for 21 consecutive days relative to control; format: functional; details: HCT-116, ip, read-out: TGI
How it was run: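 Male BALB/c nude mice, 3–5 weeks old, inoculated subcutaneously with 1 × 10^7 HCT-116 cells. At about 75 mm³ tumor volume, randomized (n = 8/group) and dosed intraperitoneally daily. Volume by caliper as d² × D/2. At the end, tumors excised and weighed; inhibition = (Wcontrol − Wtreated)/Wcontrol × 100%.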

[7] = tested on: U-87 MG; experiment: Antiproliferative activity against human U87MG cells after 72 hrs in presence of ligustrazine by MTT assay; format: functional, cell-based, U-87MG ATCC; how it was run: as §1
[8] = tested on: HCT-116; experiment: Inhibition of TGF-beta1-induced increase in expression levels of vimentin protein in human HCT116 cells at 50 nM after 48 hrs by Western blot analysis; format: functional, cell-based
How it was run: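 HCT-116 cells (1 × 10^6/well, plated overnight) were exposed to TGF-β1 (10 ng/mL) for 48 h, with or without test compound; vehicle was 0.1% DMSO. Lysates (20 μg/lane) were run on 7.5% SDS-PAGE and blotted to PVDF, with primary antibody overnight at 4 °C and HRP/ECL detection. Band densities were normalised to β-actin across three independent experiments.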

[9] = tested on: HCT-116; experiment: Induction of ROS accumulation in human HCT116 cells at 10 uM after 3 hrs by DCFH-DA staining-based fluorescence microscopic analysis; format: functional, cell-based
How it was run: (§3)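 HCT-116 or CCD-841 cells treated at 10 μM for 3 h, stained with DCFH-DA, and imaged by fluorescence microscopy for green-fluorescent cells.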

[10] = Antiproliferative activity against human CCD-841 cells after 72 hrs by MTT assay; format: cell-based; details: CCD-841, 72 h; how it was run: as §1
[11] = tested on: U-87 MG; experiment: Antiproliferative activity against human U87MG cells after 72 hrs by MTT assay; format: functional, cell-based, U-87MG ATCC; how it was run: as §1
[12] = tested on: SW-620; experiment: Antiproliferative activity against human SW620 cells after 72 hrs by MTT assay; format: functional, cell-based; details: SW-620, 72 h; how it was run: as §1
[13] = Solubility of compound in phosphate buffer at pH 7.4 after 8 hrs by HPLC analysis; format: physicochemical
How it was run: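 Compound was shaken in 50 mM phosphate buffer (pH 7.4) at 20 °C, centrifuged, and the supernatant analysed by HPLC. Conditions were a C18 column, acetonitrile–water 60/40 (v/v) at 1.0 mL/min, with detection at 254 nm. Run in triplicate.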

[14] = Induction of ROS accumulation in human CCD-841 cells at 10 uM after 3 hrs by DCFH-DA staining-based fluorescence microscopic analysis; format: cell-based; details: ccd-841, 3 h; how it was run: as §3
[15] = tested on: HT-29; experiment: Antiproliferative activity against human HT-29 cells after 72 hrs by MTT assay; format: functional, cell-based; details: HT-29, 72 h; how it was run: as §1
[16] = tested on: Mus musculus; experiment: Toxicity in BALB/c nude mouse xenografted with human HCT116 cells assessed as mortality at 4 mg/kg, ip administered thrice a week for 6 consecutive weeks; format: organism-based; details: in vivo; how it was run: as §2
[17] = tested on: HCT-116; experiment: Antiproliferative activity against human HCT116 cells after 72 hrs by MTT assay; format: functional, cell-based; details: HCT-116, 72 h; how it was run: as §1
[18] = tested on: HCT-116; experiment: Cytotoxicity against human HCT116 cells at 2 to 50 nM after 24 to 48 hrs in presence of TGF-beta1 by MTT assay; format: cell-based; details: hct-116, 0.05 µM
How it was run: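 HCT-116 cells exposed to TGF-β1 (10 ng/mL) alone or combined with test agent at 2, 10 or 50 nM for 24, 48 or 72 h. Viability read by MTT (formazan in DMSO, 570 nm).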

[19] = tested on: HCT-116; experiment: Induction of ROS accumulation in human HCT116 cells at 1 to 10 uM up to 3 hrs by DCFH-DA staining-based fluorescence spectrometric analysis; format: functional, cell-based
How it was run: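 HCT-116 and CCD-841 cells treated in triplicate at 1, 5 and 10 μM for 1, 2 and 3 h. Intracellular ROS stained with DCFH-DA and fluorescence read on a microplate reader. Values expressed relative to DMSO control, from three separate experiments.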

[20] = Thiol reactivity in DMSO assessed as addition reaction at C8 position at 5 mg up to 8 hrs in presence of 3.0 equiv methyl thioglycolate by 1H NMR analysis
[21] = Acute toxicity in ICR mouse assessed as survival rate at 150 mg/kg, ip administered for 14 days relative to control; format: organism-based; details: in vivo
[22] = Aqueous solubility of compound by HPLC analysis; format: physicochemical; details: water
How it was run: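 Compound shaken in pure water or 50 mM phosphate buffer pH 7.4 at 20 °C, then centrifuged. Supernatant assayed by C18 HPLC (acetonitrile–water 60/40, 1.0 mL/min, 254 nm). Triplicate.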

[23] = tested on: A549; experiment: Antiproliferative activity against human A549 cells after 72 hrs by MTT assay; format: functional, cell-based; details: A549, 72 h
[24] = Acute toxicity in ICR mouse assessed as survival rate at 100 mg/kg, ip administered for 14 days relative to control; format: organism-based; details: in vivo
[25] = Stability of compound in intestinal fluid at pH 6.8 at 1 uM after 4 hrs by LC-MS/MS analysis
[26] = tested on: HCT-116; experiment: Induction of ROS accumulation in human HCT116 cells up to 3 hrs in presence of GSH by DCFH-DA staining-based fluorescence spectrometric analysis; format: functional, cell-based

Compound: COc1cc(/C=C/C(=O)N2CCC=CC2=O)cc(OC)c1OC [PIPLARTINE]
- half-life [1]: 2.87 h
- Activity [2]: Active
- IC50 [3]: 4.1 µM
- Activity [4]: Non-Toxic
- IC50 [5]: 5.05 µM
- inhibition in vivo at 5 mg/kg [6]: 60.6%
- IC50 [7]: 16.1 µM
- inhibition [8]: Active
- Activity [9]: Active
- IC50 [10]: 44.3 µM
- IC50 [11]: 17.3 µM
- IC50 [12]: 4.62 µM
- solubility at 8 h [13]: 0.32 µg/mL (≈ 1.01 µM)
- Activity [14]: Toxic
- IC50 [15]: 2.65 µM
- Activity [16]: Non-Toxic
- IC50 [17]: 8.13 µM
- Activity [18]: Non-Toxic

Compound: Cc1nc(C)c(/C=C/C(=O)N2CCC=C(Cl)C2=O)nc1C
- half-life [1]: 2.17 h
- Activity [19]: Active
- Drug metabolism [20]: Metabolite not detected
- survival at 336 h [21]: 40%
- IC50 [3]: 1.21 µM
- Activity [4]: Non-Toxic
- IC50 [5]: 0.25 µM
- inhibition in vivo at 5 mg/kg [6]: 71.4%
- Activity [9]: Active
- IC50 [10]: 51.6 µM
- solubility [22]: 22.8 µg/mL (≈ 74.7 µM)
- IC50 [23]: 2.21 µM
- survival at 336 h [24]: 80%
- IC50 [11]: 3.43 µM
- IC50 [12]: 0.87 µM
- solubility at 8 h [13]: 74.6 µg/mL (≈ 244 µM)
- Activity [14]: Toxic
- IC50 [15]: 0.54 µM
- Stability [25]: Stable
- IC50 [17]: 0.3 µM
- Activity [18]: Non-Toxic
- Activity [26]: inactive
